Results as given in ChEMBL document CHEMBL3259739, “Synthesis and structure-activity relationship of trisubstituted thiazoles as Cdc7 kinase inhibitors” (Eur J Med Chem, 2014).
Activity calls are given as the source filed them.

Columns and labels:
[1] = target: T1, CDC7/DBF4 (Cell division cycle 7-related protein kinase/Activator of S phase kinase) (Homo sapiens, UniProt O00311); test: Inhibition of Cdc7/Dbf4 (unknown origin) using 0.047 uM of ATP as substrate by AlphaScreen assay; assay type: protein-complex assay
T1 sequence (Q9UBU7 whole entry): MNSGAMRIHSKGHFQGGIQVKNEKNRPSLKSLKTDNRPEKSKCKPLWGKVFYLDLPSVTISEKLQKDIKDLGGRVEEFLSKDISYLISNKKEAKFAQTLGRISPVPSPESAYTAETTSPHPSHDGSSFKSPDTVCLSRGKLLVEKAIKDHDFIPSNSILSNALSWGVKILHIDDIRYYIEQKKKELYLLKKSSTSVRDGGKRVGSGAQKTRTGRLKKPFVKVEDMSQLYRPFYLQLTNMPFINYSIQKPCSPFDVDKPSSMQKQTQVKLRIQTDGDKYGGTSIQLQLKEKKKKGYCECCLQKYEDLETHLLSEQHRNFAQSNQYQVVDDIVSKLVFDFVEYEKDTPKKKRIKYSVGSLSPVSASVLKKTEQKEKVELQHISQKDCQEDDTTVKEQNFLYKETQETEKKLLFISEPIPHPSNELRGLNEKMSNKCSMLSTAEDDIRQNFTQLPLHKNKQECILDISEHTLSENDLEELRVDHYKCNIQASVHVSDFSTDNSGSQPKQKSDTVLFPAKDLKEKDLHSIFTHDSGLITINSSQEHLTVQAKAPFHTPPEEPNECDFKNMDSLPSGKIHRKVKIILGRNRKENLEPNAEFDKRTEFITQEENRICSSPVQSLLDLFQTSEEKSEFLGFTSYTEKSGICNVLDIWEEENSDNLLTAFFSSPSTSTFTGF
T1 sequence (O00311 whole entry): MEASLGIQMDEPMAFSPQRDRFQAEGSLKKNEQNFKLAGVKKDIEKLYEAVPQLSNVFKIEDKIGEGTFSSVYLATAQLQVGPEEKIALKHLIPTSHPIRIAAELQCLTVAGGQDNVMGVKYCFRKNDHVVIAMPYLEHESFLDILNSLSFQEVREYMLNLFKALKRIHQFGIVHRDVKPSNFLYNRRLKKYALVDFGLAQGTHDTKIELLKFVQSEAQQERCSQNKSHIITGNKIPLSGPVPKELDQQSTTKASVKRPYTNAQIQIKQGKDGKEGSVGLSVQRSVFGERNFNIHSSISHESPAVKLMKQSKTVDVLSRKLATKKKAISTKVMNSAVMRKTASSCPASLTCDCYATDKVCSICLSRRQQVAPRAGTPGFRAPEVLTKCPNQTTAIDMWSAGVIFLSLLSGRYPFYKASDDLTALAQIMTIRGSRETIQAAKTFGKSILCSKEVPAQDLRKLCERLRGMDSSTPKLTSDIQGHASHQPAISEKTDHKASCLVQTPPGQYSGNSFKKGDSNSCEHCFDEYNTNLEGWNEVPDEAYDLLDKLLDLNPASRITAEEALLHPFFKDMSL
Outline: (§1)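 Mechanism-of-action AlphaScreen run with 6 nM Cdc7/Dbf4 and 10 nM biotinylated MCM2 substrate. […] Reaction time was 2 h. Phospho-Ser53 MCM2 was read by antibody-bound acceptor beads with streptavidin donor beads. Rates and Ki were fitted to a competitive inhibition model.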

[2] = target: T1, CDC7/DBF4 (Cell division cycle 7-related protein kinase/Activator of S phase kinase); test: Inhibition of Cdc7/Dbf4 (unknown origin) using 1.5 uM of ATP as substrate by AlphaScreen assay; assay type: protein-complex assay; outline: as §1
[3] = target: T1, CDC7/DBF4 (Cell division cycle 7-related protein kinase/Activator of S phase kinase); test: Inhibition of Cdc7/Dbf4 (unknown origin) using 0.094 uM of ATP as substrate by AlphaScreen assay; assay type: protein-complex assay; outline: as §1
[4] = target: T1, CDC7/DBF4 (Cell division cycle 7-related protein kinase/Activator of S phase kinase); test: Inhibition of Cdc7/Dbf4 (unknown origin) using 0.023 uM of ATP as substrate by AlphaScreen assay; assay type: protein-complex assay
Outline: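 AlphaScreen with 6 nM Cdc7/Dbf4 and 10 nM biotinylated His/avitag MCM2 (aa1-467) substrate. Phospho-Ser53 MCM2 detected with antibody-bound Protein A acceptor and streptavidin donor beads. Rates fitted by Michaelis–Menten and double-reciprocal plots.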

[5] = target: Cyclin-dependent kinase 1/cyclin B1 (Homo sapiens, UniProt P06493); test: Inhibition of CDK1/Cyclin-B (unknown origin) by homogeneous time-resolved fluorescence assay; assay type: protein-complex assay
Chain of Cyclin-dependent kinase 1/cyclin B1 (P06493 whole entry): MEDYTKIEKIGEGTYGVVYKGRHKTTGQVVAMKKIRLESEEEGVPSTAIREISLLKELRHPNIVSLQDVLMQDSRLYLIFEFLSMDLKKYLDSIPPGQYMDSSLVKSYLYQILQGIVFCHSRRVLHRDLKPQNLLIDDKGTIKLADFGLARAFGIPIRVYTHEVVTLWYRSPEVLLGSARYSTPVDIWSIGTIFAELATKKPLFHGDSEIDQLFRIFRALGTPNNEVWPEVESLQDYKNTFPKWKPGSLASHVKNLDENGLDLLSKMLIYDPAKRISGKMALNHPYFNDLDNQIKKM
Chain of Cyclin-dependent kinase 1/cyclin B1 (P14635 whole entry, further chain): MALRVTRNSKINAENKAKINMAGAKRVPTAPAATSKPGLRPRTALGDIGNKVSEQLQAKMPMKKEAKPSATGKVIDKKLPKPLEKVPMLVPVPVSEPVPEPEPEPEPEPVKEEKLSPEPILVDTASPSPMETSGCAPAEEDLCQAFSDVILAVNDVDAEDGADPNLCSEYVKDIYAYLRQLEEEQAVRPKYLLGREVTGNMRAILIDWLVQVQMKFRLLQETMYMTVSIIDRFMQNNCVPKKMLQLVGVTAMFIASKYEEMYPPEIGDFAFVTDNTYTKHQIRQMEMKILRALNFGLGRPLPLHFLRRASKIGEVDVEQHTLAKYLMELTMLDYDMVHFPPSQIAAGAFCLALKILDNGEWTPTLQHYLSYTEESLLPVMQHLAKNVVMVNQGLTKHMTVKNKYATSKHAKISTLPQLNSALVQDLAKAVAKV
Outline: (§2)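 Counter-screens by HTRF kinase assays: CDK1/Cyclin B and CDK4/Cyclin D1 in HTRF format, CDK9/Cyclin T1 with a 4eBP1 ULight substrate, and the CK2 tetramer with a TopoII ULight substrate.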

[6] = target: Serine/threonine-protein kinase pim-1 (Homo sapiens, UniProt P11309); test: Inhibition of Pim1 (unknown origin) by homogeneous time-resolved fluorescence assay
Outline: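 Pim1 counter-screened biochemically with a homogeneous time-resolved fluorescence (HTRF) kinase assay.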

Mus musculus [7] = test: Toxicity in NCR nude mouse xenografted with human HCT116 cells assessed as appearance of moribund at 150 mg/kg, iv after 6 hrs; assay type: organism-based, HCT-116; set-up: dose 150 mg/kg, route intravenous; conditions: in vivo
Outline: (§3)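 Female athymic NCR/nu mice bearing subcutaneous HCT-116 xenografts (about 250 mm3) received a single iv dose in 20% HPbCD, 1% HPMC, 1% PluronicF68, pH7 (10 mg/ml); three mice per group. Tolerability was judged by observation over the 1–16 h sampling period.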

[8] = target: T1, CDC7/DBF4 (Cell division cycle 7-related protein kinase/Activator of S phase kinase); test: Inhibition of Cdc7/Dbf4 in human HCT116 cells assessed as reduction of MCM2 phosphorylation after 14 hrs; assay type: cell-based, HCT-116
Outline: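 HCT-116 cells were exposed to inhibitor across a 22-point dose response for 14 h. They were then immunostained for phospho-serine MCM2 using an Alexa Fluor 488 secondary, with a Hoechst nuclear counterstain. The percentage of cells with phospho-MCM2 signal above a threshold was scored by high-content imaging, and IC50 values were derived from that.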

CDK9/cyclin T1 = CDK9/cyclin T1 (Homo sapiens, UniProt P50750); test: Inhibition of CDK9/Cyclin-T1 (unknown origin) by homogeneous time-resolved fluorescence assay; assay type: protein-complex assay; outline: as §2
Chain of CDK9/cyclin T1 (O60563 whole entry): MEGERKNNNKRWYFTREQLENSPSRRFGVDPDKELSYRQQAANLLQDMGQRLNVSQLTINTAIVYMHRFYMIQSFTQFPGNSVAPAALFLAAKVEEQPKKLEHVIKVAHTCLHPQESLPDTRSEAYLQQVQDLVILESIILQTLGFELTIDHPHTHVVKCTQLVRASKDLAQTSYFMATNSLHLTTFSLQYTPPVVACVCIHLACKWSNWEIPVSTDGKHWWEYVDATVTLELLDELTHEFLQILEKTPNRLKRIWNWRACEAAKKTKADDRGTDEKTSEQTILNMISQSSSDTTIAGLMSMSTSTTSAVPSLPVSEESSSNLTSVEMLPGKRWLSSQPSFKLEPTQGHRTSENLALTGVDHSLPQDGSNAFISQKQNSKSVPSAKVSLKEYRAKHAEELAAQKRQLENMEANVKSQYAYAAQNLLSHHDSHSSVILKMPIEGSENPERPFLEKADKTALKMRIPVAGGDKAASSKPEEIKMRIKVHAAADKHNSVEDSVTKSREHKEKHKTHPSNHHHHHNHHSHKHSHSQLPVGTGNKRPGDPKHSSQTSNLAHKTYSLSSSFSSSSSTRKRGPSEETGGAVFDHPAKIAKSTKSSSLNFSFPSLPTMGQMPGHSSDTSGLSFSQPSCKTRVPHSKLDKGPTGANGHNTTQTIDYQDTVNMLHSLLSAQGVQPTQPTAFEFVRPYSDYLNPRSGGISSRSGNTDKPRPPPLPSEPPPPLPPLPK
Chain of CDK9/cyclin T1 (P50750 whole entry): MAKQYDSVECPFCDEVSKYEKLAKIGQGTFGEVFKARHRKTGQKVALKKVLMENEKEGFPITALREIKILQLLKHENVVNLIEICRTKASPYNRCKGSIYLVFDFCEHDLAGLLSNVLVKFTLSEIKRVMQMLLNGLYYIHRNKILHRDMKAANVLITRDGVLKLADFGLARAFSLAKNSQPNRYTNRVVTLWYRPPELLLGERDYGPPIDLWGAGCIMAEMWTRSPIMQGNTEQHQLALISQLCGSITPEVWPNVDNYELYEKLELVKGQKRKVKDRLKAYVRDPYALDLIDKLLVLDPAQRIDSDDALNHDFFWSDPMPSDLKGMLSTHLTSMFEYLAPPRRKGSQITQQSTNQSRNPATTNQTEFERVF

HCT-116 [9] = test: Induction of aberrant mitosis in human HCT116 cells at 1.25 uM after 72 hrs […]; assay type: functional, cell-based
HCT-116 [10] = test: Cytotoxicity against human HCT116 cells assessed as cell viability after 2 days by Cell Titer-glo assay; assay type: functional, cell-based; conditions: HCT-116, 48 h
[11] = Tmax in Sprague-Dawley rat at 5 mg/kg, po; assay type: ADME, organism-based; set-up: dose 5 mg/kg, route oral; conditions: in vivo
Outline: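 Male Sprague-Dawley rats given 5 mg/kg orally in 2% HPMC, 1% Tween80, pH2 (an iv arm received 2 mg/kg in DMSO). Plasma was sampled from 0.25 to 24 h and analyzed by LC/MS.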

[12] = Apparent oral clearance in Sprague-Dawley rat at 5 mg/kg, po; assay type: ADME, organism-based; set-up: dose 5 mg/kg, route oral; conditions: in vivo
Plasma = test: Unbound plasma concentration in NCR nude mouse xenografted with human HCT116 cells at 50 mg/kg, iv after 1 hr; assay type: ADME, organism-based, HCT-116; set-up: dose 50 mg/kg, route intravenous; conditions: in vivo
Outline: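 HCT-116 xenograft NCR/nu mice (three per group) were given a single iv dose in 20% HPbCD, 1% HPMC, 1% PluronicF68, pH7 at 10 mg/ml. Plasma collected at the time points was measured by LC/MS. Values were converted to unbound concentrations using percent plasma protein binding in mouse serum.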

[13] = target: Cyclin-dependent kinase 4/cyclin D1 (Homo sapiens, UniProt P11802); test: Inhibition of CDK4/Cyclin-D1 (unknown origin) by homogeneous time-resolved fluorescence assay; assay type: protein-complex assay; outline: as §2
[14] = AUC (0 to t) in Sprague-Dawley rat at 5 mg/kg, po; assay type: ADME, organism-based; set-up: dose 5 mg/kg, route oral; conditions: plasma
Mus musculus [15] = test: Inhibition of Cdc7/Dbf4 in NCR nude mouse xenografted with human HCT116 cells assessed as reduction of phosphorylated MCM2 level in tumor at 50 mg/kg, iv after 3 hrs; assay type: functional; conditions: HCT-116, 3 h
Outline: (§4)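 Female athymic NCR/nu mice, 4–6 weeks old, bearing subcutaneous HCT-116 xenografts (5 × 10^6 cells in Matrigel) grown to about 250 mm3. Single iv dose formulated in 20% HPbCD, 1% HPMC, 1% PluronicF68, pH7 at 10 mg/ml; three mice per group. Tumors were homogenized in Tris lysis buffer with protease and phosphatase inhibitors. MSD capture with total MCM2 antibody, then phospho-Ser53 or total MCM2 detection by chemiluminescence; inhibition taken from the phospho/total ratio.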

Mus musculus [16] = test: Inhibition of Cdc7/Dbf4 in NCR nude mouse xenografted with human HCT116 cells assessed as reduction of phosphorylated MCM2 level in tumor at 150 mg/kg, iv after 1 hr; assay type: functional; conditions: HCT-116, 1 h; outline: as §4
HCT-116 [17] = test: Inhibition of DNA synthesis in human HCT116 cells after 2 days by BrdU incorporation assay; assay type: functional, cell-based; conditions: HCT-116, 48 h
[18] = Inhibition of CK1gamma (unknown origin) by TR-FRET assay; set-up: species or system Homo sapiens
Outline: (§5)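 CK1 isoform inhibition measured in Lance TR-FRET kinase assays, reported as IC50.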

[19] = AUC (0 to infinity) in Sprague-Dawley rat at 2 mg/kg, iv; assay type: ADME, organism-based; set-up: time infinity, dose 2 mg/kg, route intravenous; conditions: plasma
[20] = Half life in Sprague-Dawley rat at 2 mg/kg, iv; assay type: ADME, organism-based; set-up: dose 2 mg/kg, route intravenous; conditions: in vivo
[21] = Intrinsic clearance in mouse liver microsomes at 1 uM after 30 mins by reverse phase HPLC analysis in presence of NADPH; assay type: ADME; conditions: read-out: CLH
Outline: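 Reactions were stopped with MeCN after 0 or 30 min. Samples were analysed by reverse-phase HPLC–tandem MS to give intrinsic clearance (µl/min/mg).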

[22] = target: T1, CDC7/DBF4 (Cell division cycle 7-related protein kinase/Activator of S phase kinase); test: Inhibition of Cdc7/Dbf4 (unknown origin) using 0.037 uM of ATP as substrate by AlphaScreen assay; assay type: protein-complex assay
Mus musculus [23] = test: Toxicity in NCR nude mouse xenografted with human HCT116 cells at 50 mg/kg, iv; assay type: organism-based, HCT-116; set-up: dose 50 mg/kg, route intravenous; conditions: in vivo; outline: as §3
[24] = target: Casein kinase I isoform alpha (Homo sapiens, UniProt P48729); test: Inhibition of CK1alpha (unknown origin) by TR-FRET assay; outline: as §5
Chain of Casein kinase I isoform alpha (P48729 whole entry, canonical isoform): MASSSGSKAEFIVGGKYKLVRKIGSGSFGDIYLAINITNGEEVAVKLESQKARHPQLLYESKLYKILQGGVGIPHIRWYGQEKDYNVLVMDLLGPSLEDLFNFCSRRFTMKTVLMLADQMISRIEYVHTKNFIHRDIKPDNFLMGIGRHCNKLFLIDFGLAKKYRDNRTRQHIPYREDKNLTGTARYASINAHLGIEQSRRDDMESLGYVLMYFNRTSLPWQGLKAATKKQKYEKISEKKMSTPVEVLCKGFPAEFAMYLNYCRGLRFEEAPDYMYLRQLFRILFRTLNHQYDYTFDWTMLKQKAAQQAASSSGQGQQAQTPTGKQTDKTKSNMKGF

[25] = target: Casein kinase I isoform delta (Homo sapiens, UniProt P48730); test: Inhibition of CK1delta (unknown origin) by TR-FRET assay; outline: as §5
Chain of Casein kinase I isoform delta (P48730 whole entry, canonical isoform): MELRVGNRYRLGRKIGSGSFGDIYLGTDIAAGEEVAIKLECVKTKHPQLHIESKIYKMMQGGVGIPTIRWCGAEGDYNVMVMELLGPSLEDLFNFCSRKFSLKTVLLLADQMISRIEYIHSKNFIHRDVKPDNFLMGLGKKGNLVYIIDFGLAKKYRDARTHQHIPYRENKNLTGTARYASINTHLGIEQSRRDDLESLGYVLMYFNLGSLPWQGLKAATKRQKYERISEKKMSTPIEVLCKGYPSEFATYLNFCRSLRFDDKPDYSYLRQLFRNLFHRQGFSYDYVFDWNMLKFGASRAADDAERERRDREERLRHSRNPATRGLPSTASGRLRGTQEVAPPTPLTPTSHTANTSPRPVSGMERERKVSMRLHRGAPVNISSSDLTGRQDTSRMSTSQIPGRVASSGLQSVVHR

Casein kinase II = Casein kinase II (Homo sapiens, UniProt P19784+P67870+P68400); test: Inhibition of CK2 (unknown origin) by homogeneous time-resolved fluorescence assay; assay type: protein-complex assay; outline: as §2
Chain of Casein kinase II (P67870 whole entry): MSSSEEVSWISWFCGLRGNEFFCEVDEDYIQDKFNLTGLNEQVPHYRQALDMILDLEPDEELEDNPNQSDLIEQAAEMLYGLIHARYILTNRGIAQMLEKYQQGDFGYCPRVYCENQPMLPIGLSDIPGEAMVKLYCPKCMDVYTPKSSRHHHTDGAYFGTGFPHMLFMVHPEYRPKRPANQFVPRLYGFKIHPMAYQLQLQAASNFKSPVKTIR
Chain of Casein kinase II (P68400 whole entry): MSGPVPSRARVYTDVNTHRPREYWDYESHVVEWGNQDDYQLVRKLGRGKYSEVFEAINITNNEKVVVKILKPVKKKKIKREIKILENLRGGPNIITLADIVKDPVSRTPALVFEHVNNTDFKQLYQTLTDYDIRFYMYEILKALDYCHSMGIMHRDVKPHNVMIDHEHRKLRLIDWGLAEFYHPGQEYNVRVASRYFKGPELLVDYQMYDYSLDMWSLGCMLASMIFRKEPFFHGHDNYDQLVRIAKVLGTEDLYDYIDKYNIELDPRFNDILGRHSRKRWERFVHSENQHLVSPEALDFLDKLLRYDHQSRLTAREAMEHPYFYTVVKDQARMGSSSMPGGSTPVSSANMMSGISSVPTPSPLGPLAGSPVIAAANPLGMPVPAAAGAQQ
Chain of Casein kinase II (P19784 whole entry): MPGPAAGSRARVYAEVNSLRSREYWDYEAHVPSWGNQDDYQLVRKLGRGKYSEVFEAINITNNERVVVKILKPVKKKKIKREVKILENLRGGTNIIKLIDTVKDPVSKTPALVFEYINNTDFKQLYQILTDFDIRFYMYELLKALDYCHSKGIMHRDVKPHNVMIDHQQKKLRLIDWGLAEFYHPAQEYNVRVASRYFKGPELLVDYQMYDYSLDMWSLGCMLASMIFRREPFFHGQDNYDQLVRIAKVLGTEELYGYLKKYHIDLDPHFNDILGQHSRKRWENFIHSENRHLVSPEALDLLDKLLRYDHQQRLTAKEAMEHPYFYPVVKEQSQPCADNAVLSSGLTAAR

HCT-116 [26] = test: Induction of apoptosis in human HCT116 cells assessed as activation of caspase 3/7; assay type: functional, cell-based

| Compound | IC50 [5] [nM] | IC50 [6] [nM] | IC50 [8] [nM] | IC50 (CDK9/cyclin T1) [nM] | IC50 (HCT-116 [10]) [nM] | IC50 [13] [nM] | IC50 (HCT-116 [17]) [nM] | IC50 [18] [nM] | microsomal CLint at 1 µM [21] [µL/min/mg] | IC50 [24] [nM] | IC50 [25] [nM] | IC50 (Casein kinase II) [nM] | IC50 (HCT-116 [26]) [nM] | further results |
| --- | --- | --- | --- | --- | --- | --- | --- | --- | --- | --- | --- | --- | --- | --- |
| CCOC(=O)c1sc(-c2ccncc2)nc1O | – | – | – | – | – | – | – | – | – | – | – | – | – | IC50 [1]: 405 nM; IC50 [2]: 318 nM; IC50 [3]: 528 nM; IC50 [4]: 300 nM |
| NC(=O)c1sc(-c2ccnc(N)n2)nc1-c1ccc(Cl)cc1Cl | > 50000 | > 1000 | 501 | 749 | 4200 | > 50000 | 2600 | 760 | 57 | 694 | 84 | 29100 | > 50000 | Activity (Mus musculus [7]): Toxic; Activity (HCT-116 [9]): Active; Tmax [11]: 2.17 h; CL/F [12]: 1050 mL/min/kg; Cp(f) (Plasma): > 1000 nM; AUC(0-t) [14]: 83.3 ng·h/mL; inhibition in vivo at 50 mg/kg (Mus musculus [15]): 39%; inhibition in vivo at 150 mg/kg (Mus musculus [16]): 30%; AUC(0-inf) [19]: 521 ng·h/mL; half-life [20]: 6.56 h; IC50 [22]: 63 nM; Activity (Mus musculus [23]): Non-toxic |
| COc1ccc(-c2nc(-c3ccnc(N)n3)sc2C(N)=O)c(Cl)c1 | > 50000 | > 1000 | 862 | 729 | 4600 | > 50000 | 6900 | 1900 | 155 | 545 | 104 | 65000 | > 50000 | – |
